Source: ChEMBL document CHEMBL3097988, “Synthesis and characterization of new N-(4-(4-chloro-1H-imidazol-1-yl)-3-methoxyphenyl)amide/sulfonamide derivatives as possible antimicrobial and antitubercular agents” (2014)
In brackets after ≈: the same amount, converted by molar mass.

Tests used:
Type in all cases: functional
Aspergillus flavus = assay: Antimicrobial activity against Aspergillus flavus after 3 to 4 days by serial plate dilution method
Outline: (§1)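 Fungal MIC by serial plate dilution. Sabouraud agar (peptone, D-glucose, agar; pH 5.7) plates seeded with saline spore suspension, dried 1 h at 37 °C. Wells punched and filled with compound in DMSO; DMSO-only control. Triplicate plates held 3–4 days at 37 °C; inhibition zone diameter measured. Amphotericin B positive control. Tested range […] per mL.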

Staphylococcus aureus [1] = assay: Ratio of ciprofloxacin MIC to compound MIC for Staphylococcus aureus ATCC 25923
[2] = test system: Mycobacterium tuberculosis; assay: Antimicrobial activity against Mycobacterium tuberculosis H37Rv ATCC 27294 at 1 to 100 ug/ml after 7 days by resazurin assay
Outline: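 Preliminary screen at three concentrations (1, 10 and 100) by resazurin microtitre assay. Cultures were grown in Middlebrook 7H9 with 10% OADC, and compounds came from 2 mg/mL DMF stocks with DMF controls. Plates were incubated 7 days at 37 °C, and resazurin colour was read after 1 h. Inhibition was scored as no blue-to-pink change.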

Rhizopus = assay: Antimicrobial activity against Rhizopus sp. after 3 to 4 days by serial plate dilution method; outline: as §1
Klebsiella pneumoniae [3] = assay: Antimicrobial activity against Klebsiella pneumoniae ATCC 13883 after 16 to 18 hrs by serial plate dilution method
Outline: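 Bacterial MIC by serial dilution in Mueller-Hinton broth adjusted to pH 5.0 with phosphate buffer. Tubes inoculated with standardized bacterial suspension, incubated 16–18 h at 37 °C. MIC read as lowest concentration with no visible growth. Range […] per mL. DMSO as negative control, ciprofloxacin as positive control.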

Candida albicans = assay: Antimicrobial activity against Candida albicans after 3 to 4 days by serial plate dilution method; outline: as §1
[4] = test system: Mycolicibacterium fortuitum; assay: Antimicrobial activity against Mycobacterium fortuitum ATCC 19542 after 7 days by resazurin assay; settings: ATCC 19542, 168 h
Escherichia coli = assay: Antimicrobial activity against Escherichia coli ATCC 25922 after 16 to 18 hrs by […]
Klebsiella pneumoniae [5] = assay: Ratio of ciprofloxacin MIC to compound MIC for Klebsiella pneumoniae ATCC 13883
[6] = test system: Mycobacterium tuberculosis; assay: Antimicrobial activity against Mycobacterium tuberculosis H37Rv ATCC 27294 after 7 days by resazurin assay; settings: H37Rv ATCC 27294, 168 h
Outline: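 Resazurin microtitre assay. Cultures were grown in Middlebrook 7H9 with 10% OADC and added to fresh medium in 96-well plates. Test compounds came from 2 mg/mL DMF stocks, with DMF-only controls. Plates were incubated 7 days at 37 °C, then resazurin was added and read after 1 h at 37 °C. MIC was the lowest concentration preventing the blue-to-pink change.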

Staphylococcus aureus [7] = assay: Antimicrobial activity against Staphylococcus aureus ATCC 25923 after 16 to 18 hrs by […]
[8] = test system: Mycolicibacterium smegmatis; assay: Antimicrobial activity against Mycobacterium smegmatis (MC2) ATCC 19420 after 7 days by resazurin assay; settings: (MC2) ATCC 19420, 168 h

SMILES | MIC (Aspergillus flavus) | Ratio (Staphylococcus aureus [1]) | inhibition (INH) [2] | MIC (Rhizopus) | MIC (Klebsiella pneumoniae [3]) | MIC (Candida albicans) | MIC [4] | MIC (Escherichia coli) | Ratio (Klebsiella pneumoniae [5]) | MIC [6] | MIC (Staphylococcus aureus [7]) | MIC [8]
COc1cc(NS(=O)(=O)Cc2cccc(C(F)(F)F)c2)ccc1-n1cnc(Cl)c1 | 32 µg/mL (≈ 71.8 µM) | 1 | 90% | 128 µg/mL (≈ 287 µM) | 4 µg/mL (≈ 8.97 µM) | 64 µg/mL (≈ 144 µM) | 10 µg/mL (≈ 22.4 µM) | 64 µg/mL (≈ 144 µM) | 2 | 1.25 µg/mL (≈ 2.8 µM) | 4 µg/mL (≈ 8.97 µM) | 
COc1cc(NS(=O)(=O)c2cc(F)cc(C(F)(F)F)c2)ccc1-n1cnc(Cl)c1 | 8 µg/mL (≈ 17.8 µM) | 1 | 95% | 16 µg/mL (≈ 35.6 µM) | 8 µg/mL (≈ 17.8 µM) | 8 µg/mL (≈ 17.8 µM) | 10 µg/mL (≈ 22.2 µM) | 4 µg/mL (≈ 8.89 µM) | 1 | 0.625 µg/mL (≈ 1.39 µM) | 4 µg/mL (≈ 8.89 µM) | 10 µg/mL (≈ 22.2 µM)
COc1cc(NS(=O)(=O)c2ccc(C(F)(F)F)cc2)ccc1-n1cnc(Cl)c1 | 16 µg/mL (≈ 37.1 µM) | 1 | 95% | 16 µg/mL (≈ 37.1 µM) | 8 µg/mL (≈ 18.5 µM) | 8 µg/mL (≈ 18.5 µM) | 10 µg/mL (≈ 23.2 µM) | 16 µg/mL (≈ 37.1 µM) | 1 | 0.625 µg/mL (≈ 1.45 µM) | 4 µg/mL (≈ 9.26 µM) | 1.25 µg/mL (≈ 2.89 µM)
COc1cc(NS(=O)(=O)c2c(F)ccc(C(F)(F)F)c2Cl)ccc1-n1cnc(Cl)c1 | 16 µg/mL (≈ 33 µM) | 1 | 90% | 16 µg/mL (≈ 33 µM) | 8 µg/mL (≈ 16.5 µM) | 8 µg/mL (≈ 16.5 µM) | 10 µg/mL (≈ 20.7 µM) | 4 µg/mL (≈ 8.26 µM) | 1 | 0.625 µg/mL (≈ 1.29 µM) | 4 µg/mL (≈ 8.26 µM) | 1.25 µg/mL (≈ 2.58 µM)
